Measurements as given in ChEMBL document CHEMBL4689842, “EUbOPEN Chemogenomics Library wave 1” (2021).

Columns and labels:
[1] = test system: U2OS; assay: Incucyte cell viability with U2OS; type: toxicity, cell-based; settings: human, 10 µM, compound concentration 10 uM; also: filed as whole numbers so only -1 and 0 and 1 occur
[2] = test system: U2OS; assay: Multiplex assay against U2OS; type: toxicity, cell-based; settings: human
Summary of the method: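 On a CQ1 microscope at 37°C and 5% CO2, live cells were imaged after compound addition. They had been stained at seeding with Hoechst33342, BioTracker Green Microtubule Cytoskeleton Dye, MitoTracker Red and Annexin V Alexa Fluor 680. CellPathfinder machine-learning gating assigned cells to Hoechst high-intensity objects or normal cells, normal cells to healthy, pyknosed or fragmented nuclei, and pyknosed cells to mitotic or apoptotic. Tubulin, mitochondrial-mass and membrane-permeability phenotypes are per cents of healthy-nucleus cells.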

[3] = 12 h, 1 µM, compound concentration 1 uM, replicate 1
[4] = 12 h, 1 µM, compound concentration 1 uM, replicate 2
[5] = 12 h, 10 µM, compound concentration 10 uM, replicate 1
[6] = 12 h, 10 µM, compound concentration 10 uM, replicate 2
[7] = 24 h, 1 µM, compound concentration 1 uM, replicate 1
[8] = 24 h, 1 µM, compound concentration 1 uM, replicate 2
[9] = 24 h, 10 µM, compound concentration 10 uM, replicate 1
[10] = 24 h, 10 µM, compound concentration 10 uM, replicate 2

## Cc1c(Nc2ccc(S(=O)(=O)N3CCN(C)CC3)cc2F)nc2ccc(Nc3cnn(C4CC4)c3)cn2c1=O
[1]; 0 h, replicate number 1, timepoint 0 hours
  Growth Rate: 0
[1]; 6 h, replicate number 1, timepoint 6 hours
  Growth Rate: 0
[1]; 6 h, replicate number 2, timepoint 6 hours
  Growth Rate: 1
[1]; 12 h, replicate number 1, timepoint 12 hours
  Growth Rate: 0
[1]; 12 h, replicate number 2, timepoint 12 hours
  Growth Rate: 1
[1]; 18 h, replicate number 1, timepoint 18 hours
  Growth Rate: 0
[1]; 18 h, replicate number 2, timepoint 18 hours
  Growth Rate: 1
[1]; 24 h, replicate number 1, timepoint 24 hours
  Growth Rate: 0
[1]; 24 h, replicate number 2, timepoint 24 hours
  Growth Rate: 1
[2]; [3]
  Population Apoptotic (%): 50%
  Population Fragmented Nuclei (%): 7%
  Population Healthy Nuclei (%): 81%
  Population Hoechst High Intensity Objects (%): 3%
  Population Membrane Permeable-Phenotype (%): 58%
  Population Mitochondria Different-Phenotype (%): 9%
  Population Mitotic Cells (%): 50%
  Population Normal (%): 96%
  Population Pyknosed Nuclei (%): 11%
  Population Tubulin-Different-Phenotype (%): 53%
  Total Cell Count: 194
[2]; [4]
  Population Apoptotic (%): 0%
  Population Fragmented Nuclei (%): 3%
  Population Healthy Nuclei (%): 93%
  Population Hoechst High Intensity Objects (%): 6%
  Population Membrane Permeable-Phenotype (%): 40%
  Population Mitochondria Different-Phenotype (%): 18%
  Population Mitotic Cells (%): 100%
  Population Normal (%): 93%
  Population Pyknosed Nuclei (%): 3%
  Population Tubulin-Different-Phenotype (%): 34%
  Total Cell Count: 124
[2]; [5]
  Population Apoptotic (%): 27%
  Population Fragmented Nuclei (%): 2%
  Population Healthy Nuclei (%): 91%
  Population Hoechst High Intensity Objects (%): 3%
  Population Membrane Permeable-Phenotype (%): 7%
  Population Mitochondria Different-Phenotype (%): 21%
  Population Mitotic Cells (%): 72%
  Population Normal (%): 96%
  Population Pyknosed Nuclei (%): 5%
  Total Cell Count: 459
[2]; [6]
  Population Apoptotic (%): 37%
  Population Fragmented Nuclei (%): 9%
  Population Healthy Nuclei (%): 82%
  Population Hoechst High Intensity Objects (%): 15%
  Population Membrane Permeable-Phenotype (%): 9%
  Population Mitochondria Different-Phenotype (%): 32%
  Population Mitotic Cells (%): 62%
  Population Normal (%): 84%
  Population Pyknosed Nuclei (%): 7%
  Population Tubulin-Different-Phenotype (%): 20%
  Total Cell Count: 603
[2]; [7]
  Population Apoptotic (%): 50%
  Population Fragmented Nuclei (%): 10%
  Population Healthy Nuclei (%): 80%
  Population Hoechst High Intensity Objects (%): 1%
  Population Membrane Permeable-Phenotype (%): 37%
  Population Mitochondria Different-Phenotype (%): 15%
  Population Mitotic Cells (%): 50%
  Population Normal (%): 98%
  Population Pyknosed Nuclei (%): 9%
  Population Tubulin-Different-Phenotype (%): 33%
  Total Cell Count: 275
[2]; [8]
  Population Apoptotic (%): 42%
  Population Fragmented Nuclei (%): 6%
  Population Healthy Nuclei (%): 87%
  Population Hoechst High Intensity Objects (%): 5%
  Population Membrane Permeable-Phenotype (%): 19%
  Population Mitochondria Different-Phenotype (%): 10%
  Population Mitotic Cells (%): 57%
  Population Normal (%): 94%
  Population Pyknosed Nuclei (%): 6%
  Population Tubulin-Different-Phenotype (%): 19%
  Total Cell Count: 152
[2]; [9]
  Population Apoptotic (%): 50%
  Population Fragmented Nuclei (%): 3%
  Population Healthy Nuclei (%): 91%
  Population Hoechst High Intensity Objects (%): 2%
  Population Membrane Permeable-Phenotype (%): 5%
  Population Mitochondria Different-Phenotype (%): 15%
  Population Mitotic Cells (%): 50%
  Population Normal (%): 97%
  Population Pyknosed Nuclei (%): 5%
  Population Tubulin-Different-Phenotype (%): 26%
  Total Cell Count: 480
[2]; [10]
  Population Apoptotic (%): 30%
  Population Fragmented Nuclei (%): 5%
  Population Healthy Nuclei (%): 85%
  Population Hoechst High Intensity Objects (%): 11%
  Population Membrane Permeable-Phenotype (%): 10%
  Population Mitochondria Different-Phenotype (%): 26%
  Population Mitotic Cells (%): 69%
  Population Normal (%): 88%
  Population Pyknosed Nuclei (%): 9%
  Population Tubulin-Different-Phenotype (%): 20%
  Total Cell Count: 644
